Results published in ChEMBL document CHEMBL2331333, “Synthesis, biological evaluation of new oxazolidino-sulfonamides as potential antimicrobial agents” (2013).
In brackets after ≈: the same amount, converted by molar mass. Activity calls are given as the source filed them. The rule behind the calls is not given here.

How the values were obtained:
Candida albicans [1] = assay: Antifungal activity against Candida albicans MTCC 3017 after 48 hrs by agar dilution method; format: functional; conditions: MTCC 3017, 48 h
Procedure, shortened: (§1)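 Same disk/dilution format as the antibacterial assay, on potato dextrose agar (39 g/L). Compounds were from DMSO stock, loaded at 1 to 80 per disk, in triplicate. Plates were incubated at 28 ± 2 °C for 48 h. MIC was the lowest amount that arrested growth. Equivalent DMSO served as solvent control.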

Micrococcus luteus [2] = assay: Antibacterial activity against Micrococcus luteus MTCC 2470 at 80 ug/ml after 24 hrs by agar dilution method; format: functional, organism-based
[3] = tested on: Mycobacterium tuberculosis; assay: Antibacterial activity against Mycobacterium tuberculosis H37Rv after 2 to 3 weeks by broth microdilution method; format: functional
Procedure, shortened: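 M. tuberculosis H37Rv, first screened at a single concentration of 32 in triplicate in a microtiter plate (microplate dilution assay). Compounds active in this screen were then taken to MIC determination by broth microdilution. Compounds were dissolved in DMSO.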

Pseudomonas aeruginosa [4] = assay: Antibacterial activity against Pseudomonas aeruginosa MTCC 2453 after 24 hrs by agar dilution method; format: functional; conditions: MTCC 2453, 24 h
Bacillus subtilis [5] = assay: Antibacterial activity against Bacillus subtilis MTCC 121 after 24 hrs by agar dilution method; format: functional; conditions: MTCC 121, 24 h
Staphylococcus [6] = assay: Antibacterial activity against Staphylococcus MLS-16 MTCC 2940 after 24 hrs by agar dilution method; format: functional; conditions: MLS-16 MTCC 2940, 24 h
Bacillus subtilis [7] = assay: Antibacterial activity against Bacillus subtilis MTCC 121 at 80 ug/ml after 24 hrs by agar dilution method; format: functional, organism-based
Staphylococcus aureus [8] = assay: Antibacterial activity against Staphylococcus aureus MTCC 96 at 80 ug/ml after 24 hrs by agar dilution method; format: functional, organism-based
Staphylococcus [9] = assay: Antibacterial activity against Staphylococcus MLS-16 MTCC 2940 at 80 ug/ml after 24 hrs by agar dilution method; format: functional, organism-based
Pseudomonas aeruginosa [10] = assay: Antibacterial activity against Pseudomonas aeruginosa MTCC 2453 at 80 ug/ml after 24 hrs by agar dilution method; format: functional, organism-based
Candida albicans [11] = assay: Antifungal activity against Candida albicans MTCC 3017 at 80 ug/ml after 48 hrs by agar dilution method; format: functional, organism-based; procedure, shortened: as §1
Escherichia coli = assay: Antibacterial activity against Escherichia coli MTCC 739 at 80 ug/ml after 24 hrs by agar dilution method; format: functional, organism-based
[12] = tested on: Mycobacterium tuberculosis; assay: Antibacterial activity against Mycobacterium tuberculosis H37Rv at 32 ug/ml […] by agar dilution method; format: functional, organism-based
Raoultella planticola = assay: Antibacterial activity against Klebsiella planticola MTCC 530 at 80 ug/ml after 24 hrs by agar dilution method; format: functional, organism-based
Micrococcus luteus [13] = assay: Antibacterial activity against Micrococcus luteus MTCC 2470 at 20 ug/ml after 24 hrs by disk diffusion method; format: functional; conditions: MTCC 2470, 24 h, read-out: IZ
Pseudomonas aeruginosa [14] = assay: Antibacterial activity against Pseudomonas aeruginosa MTCC 2453 at 20 ug/ml after 24 hrs by disk diffusion method; format: functional; conditions: MTCC 2453, 24 h, read-out: IZ
Bacillus subtilis [15] = assay: Antibacterial activity against Bacillus subtilis MTCC 121 at 20 ug/ml after 24 hrs by disk diffusion method; format: functional; conditions: MTCC 121, 24 h, read-out: IZ
Staphylococcus aureus [16] = assay: Antibacterial activity against Staphylococcus aureus MTCC 96 after 24 hrs by agar dilution method; format: functional; conditions: MTCC 96, 24 h
Candida albicans [17] = assay: Antifungal activity against Candida albicans MTCC 3017 at 20 ug/ml after 24 hrs by disk diffusion method; format: functional; conditions: MTCC 3017, 24 h, read-out: IZ
Staphylococcus [18] = assay: Antibacterial activity against Staphylococcus MLS-16 MTCC 2940 at 20 ug/ml after 24 hrs by disk diffusion method; format: functional; conditions: MLS-16 MTCC 2940, 24 h, read-out: IZ
Staphylococcus aureus [19] = assay: Antibacterial activity against Staphylococcus aureus MTCC 96 at 20 ug/ml after 24 hrs by disk diffusion method; format: functional; conditions: MTCC 96, 24 h, read-out: IZ
Micrococcus luteus [20] = assay: Antibacterial activity against Micrococcus luteus MTCC 2470 after 24 hrs by agar dilution method; format: functional; conditions: MTCC 2470, 24 h

Compound	MIC (Candida albicans [1])	Activity (Micrococcus luteus [2])	MIC (Pseudomonas aeruginosa [4])	MIC (Bacillus subtilis [5])	MIC (Staphylococcus [6])	Activity (Bacillus subtilis [7])	Activity (Staphylococcus aureus [8])	Activity (Staphylococcus [9])	Activity (Pseudomonas aeruginosa [10])	Activity (Candida albicans [11])	Activity (Escherichia coli)	Activity [12]	Activity (Raoultella planticola)	MIC (Staphylococcus aureus [16])	further results
O=C1O[C@@H](CNS(=O)(=O)c2ccc(F)cc2)CN1c1ccc(N2CCOCC2)c(F)c1	10 µg/mL (≈ 22.1 µM)	inactive	10 µg/mL (≈ 22.1 µM)	10 µg/mL (≈ 22.1 µM)	10 µg/mL (≈ 22.1 µM)										MIC [3]: 1 µg/mL (≈ 2.21 µM)
O=C1O[C@@H](CNS(=O)(=O)c2cc(S(=O)(=O)c3ccccc3)cs2)CN1c1ccc(N2CCOCC2)c(F)c1		inactive				inactive	inactive	inactive	inactive	inactive	inactive	inactive	inactive		
O=C1O[C@@H](CNS(=O)(=O)c2cccs2)CN1c1ccc(N2CCOCC2)c(F)c1	4 µg/mL (≈ 9.06 µM)		4 µg/mL (≈ 9.06 µM)	4 µg/mL (≈ 9.06 µM)	4 µg/mL (≈ 9.06 µM)						inactive	inactive	inactive	4 µg/mL (≈ 9.06 µM)	zone of inhibition at 20 µg/mL (Micrococcus luteus [13]): 15 mm; zone of inhibition at 20 µg/mL (Pseudomonas aeruginosa [14]): 19 mm; zone of inhibition at 20 µg/mL (Bacillus subtilis [15]): 20 mm; zone of inhibition at 20 µg/mL (Candida albicans [17]): 18 mm; zone of inhibition at 20 µg/mL (Staphylococcus [18]): 18 mm; zone of inhibition at 20 µg/mL (Staphylococcus aureus [19]): 20 mm; MIC (Micrococcus luteus [20]): 6 µg/mL (≈ 13.6 µM)
O=C1O[C@@H](CNS(=O)(=O)c2cccc(Cl)c2)CN1c1ccc(N2CCSCC2)c(F)c1		inactive	10 µg/mL (≈ 20.6 µM)	20 µg/mL (≈ 41.2 µM)			inactive	inactive		inactive	inactive	inactive	inactive		
O=C1O[C@@H](CNS(=O)(=O)c2ccc(Oc3ccccc3)cc2)CN1c1ccc(N2CCSCC2)c(F)c1	20 µg/mL (≈ 36.8 µM)	inactive	20 µg/mL (≈ 36.8 µM)		8 µg/mL (≈ 14.7 µM)	inactive					inactive	inactive	inactive	8 µg/mL (≈ 14.7 µM)	
O=C1O[C@@H](CNS(=O)(=O)c2ccc(F)cc2Cl)CN1c1ccc(N2CCOCC2)c(F)c1		inactive		8 µg/mL (≈ 16.4 µM)	20 µg/mL (≈ 41 µM)				inactive	inactive	inactive	inactive	inactive	20 µg/mL (≈ 41 µM)	
